Rows were chosen to be rich in hits. Some 5.3% of all compounds tested hit in one or more screens of this group.
Cav32 inh: blocks human Cav3.2 T-type calcium channel; hit rate 4% among 100,000; B-score at 10 µM; AID 449739; Cav3.2-expressing cells, Fluo-4 calcium fluorescence FDSS; active compounds read low;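 active = single-dose well whose peak fluorescence ratio is a statistical outlier from its plate by either plate-standardised score or position-corrected B-score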
PLK1 kinase inh: PLK1 (human) kinase inhibition. P53350. recombinant PLK1 kinase, TR-FRET peptide phosphorylation. inhibition, % at 10 µM. hit rate 0.53% among 97,000. AID 619;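 active = inhibition of 50% or more in the single-concentration screen; inactive = inhibition below 50%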;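 note: 0% = DMSO max control and 100% = H-89 dihydrochloride min control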
Target sequence (P53350 whole entry, looked up): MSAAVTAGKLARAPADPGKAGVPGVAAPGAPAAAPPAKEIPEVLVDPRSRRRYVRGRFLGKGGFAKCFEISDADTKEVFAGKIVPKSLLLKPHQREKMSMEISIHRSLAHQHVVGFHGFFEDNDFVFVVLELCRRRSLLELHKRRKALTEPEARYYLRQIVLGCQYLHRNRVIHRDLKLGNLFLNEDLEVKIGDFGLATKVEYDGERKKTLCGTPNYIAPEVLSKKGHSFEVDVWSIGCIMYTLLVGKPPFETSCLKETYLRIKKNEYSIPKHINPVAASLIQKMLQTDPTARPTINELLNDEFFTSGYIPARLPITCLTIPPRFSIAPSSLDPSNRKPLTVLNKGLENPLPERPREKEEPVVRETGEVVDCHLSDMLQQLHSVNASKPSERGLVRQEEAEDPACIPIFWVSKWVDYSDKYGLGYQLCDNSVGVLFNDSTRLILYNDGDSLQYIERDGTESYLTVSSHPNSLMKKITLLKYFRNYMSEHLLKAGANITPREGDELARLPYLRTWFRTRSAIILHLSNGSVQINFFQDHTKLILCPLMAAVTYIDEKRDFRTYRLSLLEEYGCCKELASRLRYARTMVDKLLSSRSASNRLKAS
Rev-RRE block: inhibitors of HIV-1 Rev-RRE RNA interaction | Rev peptide-RRE RNA binding, FRET | hit rate 0.79% among 97,000 | P05866 | inhibition, % at 8 µM | AID 704;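 active = inhibition above the screen-wide mean plus 3 SD, cut at about 35% in these data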;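 note: 0% = median DMSO wells and 100% = median Neomycin B control wells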
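Test system: Cy5-tagged RRE RNA duplex with fluorescein-tagged Rev peptide; Probe or stimulus: labelled Rev peptide; Schedule: 5 min preincubation and 15 min binding, 25 °C; Signal: FRET fluorescence readout; Evaluation: % inhibition from 671/540 nm acceptor-to-donor ratio, scaled between controls; Control set: DMSO and neomycin B.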
Plk1 PBD FP: inhibitors of human Plk1 polo box domain binding; Plk1 PBD phosphopeptide binding, fluorescence polarization; P53350; AID 693; inhibition, %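 (tested at about 20 µM)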; hit rate 0.13% among 97,000; in the data active = inhibition above about 34%, passing the limit was not always enough
FAK inh: FAK (human) kinase inhibition | biochemical FAK kinase activity assay | inhibition, %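 (tested at 7 µM)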 | hit rate 0.84% among 97,000 | Q05397; in the data active = inhibition above about 19%;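 note: 0% = DMSO and 100% = reference compound high control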
EphB4 ephrin blk: antagonists of human EphB4-ephrin-B2 interaction; EphB4 LBD / TNYL-RAW-Alexa532 peptide, fluorescence polarization; hit rate 0.15% among 97,000; inhibition, % at 7 µM;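 active = inhibition above the screen-wide mean inhibition plus 3 SD, cut at about 15% in these data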;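 note: 0% = DMSO wells and 100% = excess unlabeled TNYL-RAW peptide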
An asterisk follows results filed as active; . = no result shown; [ ] = another dose, or the depositor's remark.

SMILES	Cav32 inh	PLK1 kinase inh	Rev-RRE block	Plk1 PBD FP	FAK inh	EphB4 ephrin blk
CCc1ccc(-c2nc(CN3CCC(C(=O)NCCN(CC)c4ccccc4)CC3)c(C)o2)cc1	-7.5*	-8	-4	-24	4	-3
CCOC(=O)c1c(NC(=O)CSc2nnnn2-c2ccc(OC)cc2)sc(C)c1C	0.89	2	10	1	2	-5
Cc1nn2c(N3CCN(C(=O)c4ccco4)CC3)cc(C(C)(C)C)nc2c1-c1ccccc1	-6.7*	-15	10	-13	4	1
C=CCNc1nnc(SC2CC(=O)N(c3ccc(OCCC)cc3)C2=O)s1 (centres undefined)	3.3*	-12	2	8	1	-2
Cc1cccc2sc(NC(=O)C3c4ccccc4Oc4ccccc43)nc12	-3.3*	-12	6	-14	8	-2
CC(NC(=O)Nc1cccnc1)(C(F)(F)F)C(F)(F)F	-0.86	-24	6	-3	1	1
Cc1cccc(CN2C(=O)N/C(=C/c3ccc(C)s3)C2=O)c1	-0.085	-10	58*	-34	-1	6
O=C(Nc1nnc(-c2cccs2)o1)c1cccc(Oc2ccccc2)c1	-8.3*	-15	6	-4	-1	9
CC(C)CC(c1nnnn1C(C)C)N1CCN(c2ccccc2)CC1 (centres undefined)	-0.085	-5	-1	19	0	2
CCOC(=O)C(=CN(CCc1ccccc1)CC(=O)OC)C(=O)OCC	0.86	.	.	.	.	.
CC(C)CCNC(=O)Cn1c(NCCC(C)C)nc2c1c(=O)n(C)c(=O)n2C	1.3	-14	-5	25	1	-4
Cc1cnc(Nc2nc3ccccc3o2)nc1C(=O)Nc1cccc(C(F)(F)F)c1	-6.1*	3	6	10	-1	-4
Cc1cc(/C=N\NC(=O)CC(=O)NC2CCCCC2)c(C)n1-c1ccc(Cl)cc1	-5.7*	-17	-2	-12	-3	-2
O=C(Nc1ccc(Cl)cc1)OCCn1nnnc1C(c1ccccc1)N1CCOCC1 (centres undefined)	-0.44	-4	4	-22	-12	-2
CCOC(=O)c1cnn(-c2ccccc2)c1-n1cccc1C(=O)C(=O)Nc1ccc(F)cc1	-4.3*	-5	0	-32	-6	-5
CS(=O)(=O)N(CC(=O)N1CCN(c2cccc(Cl)c2)CC1)c1cccc(F)c1	-6.3*	-7	10	2	0	-8
Cc1ccc2nc(/C(C#N)=C\c3ccc(N4CCOCC4)o3)[nH]c2c1	-5*	-34	135*[fluorescence artefact?]	-229	4	-23
CCN(CC)CCC(c1ccc2c(c1)OCO2)c1c(O)cc(OC)cc1OC (centres undefined)	-0.22	.	.	.	.	.
Cc1ccc(C)c(NC(=O)Cn2nnc(C(=O)NCc3cccs3)c2N)c1	-1.3	-6	10	-3	0	-2
CCCCN(CC)C(=O)Cn1c(=O)sc2ccccc21	0.0028	-13	5	-18	-1	1
Cc1ccc(-n2c(Cc3cccn3C)nnc2SCC(=O)N2CCc3ccccc32)cc1	-3.3*	7	6	-29	-2	8
COc1ccc(-n2c(Cc3ccccc3)nnc2SCC(=O)N2CCCc3ccccc32)cc1	-8.5*	-12	6	-7	0	-5
Cc1nn(C2CCCCC2)c(N)c1-c1ccccc1	-3.4*	-8	6	-9	-3	-4
CCOC(=O)C1CCCN(C(=O)c2cc3c(=O)n(C)c4ccccc4c3n2C)C1 (centres undefined)	3.1*	12	7	-26	12	-3
CCOC(=O)c1c(NC(=O)CSc2nnc(CNc3ccc(F)cc3)o2)sc(C)c1C	-4.6*	-1	3	3	0	3
SMILES	Cav32 inh	PLK1 kinase inh	Rev-RRE block	Plk1 PBD FP	FAK inh	EphB4 ephrin blk
O=C(Nc1ccccc1N1CCOCC1)c1ccccc1NS(=O)(=O)c1ccc(F)cc1	.	-16	3	-17	-3	11
COc1ccc(-c2nn(-c3ccccc3)cc2C(=O)Nc2nccs2)cc1	-5.8*	1	8	-11	-2	4
COc1cc(CCCN2C(N)=NC[C@@H]2Cc2ccccc2)cc(OC)c1OC	0.56	.	.	.	.	.
CCC1(CC)C(=O)C2=C3C1[C@H](C(=O)OC)CC(C(=O)OC)C[C@H]3[C@H]1C(=O)N(c3ccccc3)C(=O)[C@H]1[C@H]2C (some centres undefined)	-0.25	.	.	.	.	.
O=C(CSc1nnnn1-c1ccccc1)Nc1nc(-c2ccccc2)ns1	.	-10	-2	10	4	0
CO/N=C(/CNC(=O)c1ccccc1Cl)c1ccc(Cl)cc1	.	-12	2	13	4	0
O=C(NC1CCCCC1)C(c1ccccc1F)N(Cc1ccco1)C(=O)Cn1nnc2ccccc21 (centres undefined)	.	-9	4	-16	-2	-3
CC(C)(C)n1nnnc1C(c1ccc(C(F)(F)F)cc1)N(Cc1ccc(F)cc1)Cc1ccco1 (centres undefined)	-4.3*	-7	2	-2	-1	-5
CC(=O)O[C@]1(C(C)=O)CC[C@H]2[C@@H]3C=C(Cl)C4=CC(=O)[C@@H]5C[C@@H]5[C@]4(C)[C@H]3CC[C@@]21C	-0.14	.	.	.	.	.
Cc1ccc(C(=O)CC2(O)C(=O)N(Cc3ccccc3Cl)c3ccccc32)o1 (centres undefined)	-5.6*	-7	6	-9	2	-5
CCOc1cc(CNc2ccccc2)cc(Br)c1OCC(=O)NC(C)(C)C	-5.1*	-11	-1	-14	2	0
Cc1ccc(S(=O)(=O)c2c(COC(=O)c3ccc(Cl)cc3)c(-c3ccccc3)nn2C)cc1	-2.5	1	73*	-3	-1	-3
CCOC(=O)c1c(C)[nH]c(C(=O)OC)c1CCC(=O)OC	1.2	-3	-6	-29	-3	-7
CN(C)c1ccc(/C=N/c2cc(-c3ccccc3)nn2-c2ccccc2)cc1	-0.033	-11	7	5	-1	-3
COC(=O)C1=C(CSc2nc3c(cc2C#N)CN(C)CC3)OC(N)=C(C#N)C1c1ccc(F)cc1 (centres undefined)	0.014	5	65*	-21	17	9
CSc1nc2cc(Oc3cccc(Cl)c3Cl)c(Cl)cc2[nH]1	-0.31	.	.	.	.	.
COc1ccc(C2/C=C\CN(Cc3ccco3)CC(=O)N2Cc2ccc(F)cc2)cc1 (centres undefined)	-0.89	.	.	.	.	.
Cc1ccc2c(CC(=O)NCc3ccc4c(c3)OCO4)coc2c1	-4.6*	2	6	-18	6	8
O=C(NCCCCc1ccccc1)C1CC(c2cc(C(F)(F)F)cc(C(F)(F)F)c2)=NO1 (centres undefined)	-1.6	.	.	.	.	.
C=CCOC(=O)C1=C[C@H](C2CC2)[C@@H](CCCO)[C@H](OCC)O1	-1.2	.	.	.	.	.
CNC(=O)c1sc(N2N=C3/C(=C/c4ccccc4)CCCC3C2c2ccccc2)nc1C (centres undefined)	-4.4*	-6	12	-32	5	-4
O=C(CSc1nnc(COc2ccccc2)n1-c1ccccc1)c1ccccc1	-6.1*	-9	-4	-1	1	-8
Cc1cc(C)cc(NC(=O)CSc2nnc(Cc3cccn3C)n2-c2ccc(F)cc2)c1	-13*	-17	-4	13	-4	-4

Source: PubChem
